Test results: ChEMBL document CHEMBL2321860, “2-Arylpyrazolo[4,3-d]pyrimidin-7-amino derivatives as new potent and selective human A3 adenosine receptor antagonists. Molecular modeling studies and pharmacological evaluation” (J Med Chem, 2013)
Active and inactive are the calls of the source. The rule behind the calls is not given here.

Legend:
[1] = molecular target: T1, Adenosine receptor A3 (Homo sapiens) (UniProt P0DMS8); experiment: Displacement of [125I]AB-MECA from human A3 adenosine receptor expressed in CHO cells at 1 uM after 60 mins by scintillation counting analysis; type: cell-based
T1 sequence (whole entry): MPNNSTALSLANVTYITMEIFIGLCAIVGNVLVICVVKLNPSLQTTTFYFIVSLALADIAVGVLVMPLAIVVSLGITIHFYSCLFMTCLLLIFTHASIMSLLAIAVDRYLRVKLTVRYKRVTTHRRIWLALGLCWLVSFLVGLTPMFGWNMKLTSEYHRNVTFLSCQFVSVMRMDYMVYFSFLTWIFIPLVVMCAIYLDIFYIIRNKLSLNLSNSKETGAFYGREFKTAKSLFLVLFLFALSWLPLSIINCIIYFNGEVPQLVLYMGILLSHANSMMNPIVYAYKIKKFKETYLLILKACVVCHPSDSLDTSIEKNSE
Procedure, shortened: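 Human A3 CHO membranes (50 μg protein) incubated with 0.5 nM [125I]AB-MECA in 50 mM Tris-HCl, 10 mM MgCl2, 1 mM EDTA, pH 7.4, for 60 min at 37 °C. Nonspecific binding defined with 1 μM AB-MECA. Filtration then counting. Output is % inhibition at 1 μM.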

[2] = molecular target: T2, Adenosine receptor A1 (Homo sapiens, UniProt P30542); experiment: Displacement of [3H]DPCPX from human A1 adenosine receptor expressed in CHO cells after 120 mins by scintillation counting analysis; type: cell-based
T2 sequence (P30542 whole entry): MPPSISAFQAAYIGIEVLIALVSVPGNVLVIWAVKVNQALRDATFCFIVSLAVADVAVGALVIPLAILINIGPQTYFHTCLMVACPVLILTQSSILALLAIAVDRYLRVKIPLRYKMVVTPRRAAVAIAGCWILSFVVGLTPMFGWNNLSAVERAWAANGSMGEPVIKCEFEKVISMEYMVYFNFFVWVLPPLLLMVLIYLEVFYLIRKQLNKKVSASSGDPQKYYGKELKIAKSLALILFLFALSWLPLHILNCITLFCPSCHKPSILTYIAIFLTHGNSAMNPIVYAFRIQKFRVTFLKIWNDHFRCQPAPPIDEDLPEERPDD

[3] = molecular target: T3, Adenosine receptor A2b (Homo sapiens, UniProt P29275); experiment: Inhibition of human A2B adenosine receptor transfected in CHO cells assessed as inhibition of NECA-induced cyclic AMP production after 10 mins by competitive protein binding assay; type: cell-based
T3 sequence (P29275 whole entry): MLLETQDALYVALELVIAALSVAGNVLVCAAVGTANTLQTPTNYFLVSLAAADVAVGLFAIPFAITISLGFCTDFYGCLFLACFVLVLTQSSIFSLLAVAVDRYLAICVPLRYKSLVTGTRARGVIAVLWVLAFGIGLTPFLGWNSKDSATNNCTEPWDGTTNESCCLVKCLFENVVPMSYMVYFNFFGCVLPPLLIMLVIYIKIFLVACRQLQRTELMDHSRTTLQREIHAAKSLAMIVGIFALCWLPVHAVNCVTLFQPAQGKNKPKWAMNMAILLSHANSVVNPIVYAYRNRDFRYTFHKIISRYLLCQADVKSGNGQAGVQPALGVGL
Procedure, shortened: (§1)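 Human A2B CHO cells (1 × 10⁶/assay) preincubated 10 min at 37 °C in buffer with adenosine deaminase (2 IU/mL) and Ro 20-1724. Antagonist inhibition of 200 nM NECA-stimulated cAMP measured; reaction stopped with TCA. cAMP quantified by [3H]cAMP competition with adrenal binding protein. IC50 by sigmoid fit, mean SEM of four experiments; % inhibition at 1 μM.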

[4] = molecular target: T4, Adenosine receptor A2a (Homo sapiens, UniProt P29274); experiment: Displacement of [3H]ZM241385 from human A2A adenosine receptor expressed in CHO cells after 60 mins by scintillation counting analysis; type: cell-based
T4 sequence (P29274 whole entry): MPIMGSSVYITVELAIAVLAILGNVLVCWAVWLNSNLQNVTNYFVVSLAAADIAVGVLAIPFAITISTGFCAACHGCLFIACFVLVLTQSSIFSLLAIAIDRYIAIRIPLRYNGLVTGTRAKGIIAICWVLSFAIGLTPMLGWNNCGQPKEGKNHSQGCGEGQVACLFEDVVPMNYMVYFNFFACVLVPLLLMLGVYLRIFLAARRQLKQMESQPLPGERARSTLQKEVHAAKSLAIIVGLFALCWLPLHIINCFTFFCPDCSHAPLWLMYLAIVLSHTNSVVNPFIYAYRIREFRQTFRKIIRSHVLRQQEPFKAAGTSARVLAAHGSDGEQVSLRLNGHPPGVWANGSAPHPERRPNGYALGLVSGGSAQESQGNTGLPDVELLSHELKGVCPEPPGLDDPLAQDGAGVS
Procedure, shortened: (§2)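 Human A2A CHO membranes (50 μg protein) incubated with 1 nM [3H]ZM-241385 in 50 mM Tris-HCl, 10 mM MgCl2, pH 7.4, for 60 min at 4 °C, using 6–8 concentrations or 1 μM for % inhibition. Nonspecific binding defined with 1 μM ZM-241385. Ki via Cheng–Prusoff, mean SEM of four assays in duplicate.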

[5] = test system: HT-29; experiment: Antiapoptotic activity against human HT-29 cells assessed as cell viability at 10 uM after 48 hrs by MTT assay in presence of 1 uM oxaliplatin (reference value: 94.9 +/- 1.3%); type: functional
Procedure, shortened: (§3)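 HT-29 cells in DMEM high glucose with 20% FBS, grown to confluence and serum-starved overnight. Cells were treated for 48 h with oxaliplatin (0.3–100 μM) with or without 10 μM test compound. Viability was read as MTT reduction (1 mg/mL, 2 h, 37 °C), formazan in DMSO, absorbance 580 nm. Output is % of control, quadruplicate on at least three cell batches.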

[6] = test system: HT-29; experiment: Antiapoptotic activity against human HT-29 cells assessed as cell viability at 10 uM after 48 hrs by MTT assay in presence of 10 uM oxaliplatin (reference value: 87.2 +/- 0.9%); type: functional; settings: HT-29, 48 h, read-out: Activity; procedure, shortened: as §3
[7] = molecular target: T5, Adenosine receptor A2b (Homo sapiens) (UniProt P29275); experiment: Inhibition of human A2B adenosine receptor transfected in CHO cells assessed as inhibition of NECA-induced cyclic AMP production at 1 uM after 10 mins by competitive protein binding assay; type: cell-based; procedure, shortened: as §1
T5 sequence (whole entry): T3 sequence (P29275 whole entry)

[8] = molecular target: T6, Adenosine receptor A1 (Homo sapiens) (UniProt P30542); experiment: Displacement of [3H]DPCPX from human A1 adenosine receptor expressed in CHO cells at 1 uM after 120 mins by scintillation counting analysis; type: cell-based
T6 sequence (whole entry): T2 sequence (P30542 whole entry)

[9] = molecular target: T7, Adenosine receptor A3 (Rattus norvegicus) (UniProt P28647); experiment: Displacement of [125I]AB-MECA from rat A3 adenosine receptor expressed in HEK293 cells at 1 uM after 60 mins by scintillation counting analysis; type: cell-based
T7 sequence (whole entry): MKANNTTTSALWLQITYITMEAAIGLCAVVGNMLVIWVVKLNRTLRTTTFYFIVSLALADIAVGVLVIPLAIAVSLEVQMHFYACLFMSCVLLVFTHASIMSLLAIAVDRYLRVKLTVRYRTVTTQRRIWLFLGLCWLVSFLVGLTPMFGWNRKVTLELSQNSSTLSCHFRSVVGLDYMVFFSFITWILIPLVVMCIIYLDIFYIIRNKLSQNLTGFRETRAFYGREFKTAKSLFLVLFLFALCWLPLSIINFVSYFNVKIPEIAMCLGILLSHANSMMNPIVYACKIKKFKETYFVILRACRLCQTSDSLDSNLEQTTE
Procedure, shortened: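 Rat A3 receptor in HEK293 membranes (10 μg protein) incubated with 0.5 nM [125I]AB-MECA in 50 mM Tris-HCl, 10 mM MgCl2, 1 mM EDTA, pH 7.4, for 60 min at 37 °C. Nonspecific binding defined with 1 μM AB-MECA. Filtration then scintillation counting. Output is % inhibition at 1 μM.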

[10] = test system: HT-29; experiment: Antiapoptotic activity against human HT-29 cells assessed as cell viability at 10 uM after 48 hrs by MTT assay in presence of 30 uM oxaliplatin (reference value: 81.9 +/- 0.9%); type: functional; procedure, shortened: as §3
[11] = molecular target: T8, Adenosine receptor A3 (Homo sapiens, UniProt P0DMS8); experiment: Displacement of [125I]AB-MECA from human A3 adenosine receptor expressed in CHO cells after 60 mins by scintillation counting analysis; type: cell-based
T8 sequence (P0DMS8 whole entry): T1 sequence (whole entry)

[12] = test system: HT-29; experiment: Antiapoptotic activity against human HT-29 cells assessed as cell viability at 10 uM after 48 hrs by MTT assay in presence of 3 uM oxaliplatin (reference value: 92.3 +/- 1.0%); type: functional; procedure, shortened: as §3
[13] = molecular target: T8, Adenosine receptor A3; experiment: Inhibition of human A3 adenosine receptor transfected in CHO cells assessed as inhibition of forskolin-induced cyclic AMP production after 10 mins by competitive protein binding assay in presence of CI-IB-MECA; type: functional, cell-based
Procedure, shortened: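 Human A3 CHO cells (1 × 10⁶/assay) preincubated 10 min at 37 °C with adenosine deaminase and Ro 20-1724. Antagonist potency measured against 100 nM Cl-IB-MECA-mediated inhibition of 1 μM forskolin-stimulated cAMP. cAMP quantified by [3H]cAMP competition binding. IC50 by sigmoid regression, mean SEM of four experiments.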

[14] = test system: Astrocyte; experiment: Antiapoptotic activity against Sprague-Dawley rat astrocytes assessed as reduction of oxaliplatin-induced caspase-3 activity at 1 uM after 4 hrs by fluorimetric assay; type: functional, cell-based
Procedure, shortened: (§4)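 Primary cortical astrocytes from newborn (P1–P3) rats, GFAP-positive, used 21 days after isolation and serum-starved overnight. Cells were exposed to 100 μM oxaliplatin for 4 h with test compound co-incubated. Lysates were incubated with 0.025 mM Z-DEVD-R110 at 25 °C for 30 min and read by fluorescence (ex 496/em 520 nm). Output is % of untreated control, mean SEM.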

[15] = test system: HT-29; experiment: Antiapoptotic activity against human HT-29 cells assessed as cell viability at 10 uM after 48 hrs by MTT assay in presence of 0.3 uM oxaliplatin (reference value: 97.6 +/- 0.9%); type: functional; procedure, shortened: as §3
[16] = test system: HT-29; experiment: Antiapoptotic activity against human HT-29 cells assessed as cell viability at 10 uM after 48 hrs by MTT assay in presence of 100 uM oxaliplatin (reference value: 52.2 +/- 0.5%); type: functional; procedure, shortened: as §3
[17] = test system: Astrocyte; experiment: Antiapoptotic activity against Sprague-Dawley rat astrocytes assessed as reduction of oxaliplatin-induced caspase-3 activity at 0.1 to 10 uM after 4 hrs by fluorimetric assay; type: functional, cell-based; procedure, shortened: as §4
[18] = molecular target: T4, Adenosine receptor A2a; experiment: Displacement of [3H]ZM241385 from human A2A adenosine receptor expressed in CHO cells at 1 uM after 60 mins by scintillation counting analysis; type: cell-based; procedure, shortened: as §2

Row | Structure (SMILES) | inhibition [1] [%] | Ki [2] [µM] | IC50 [3] [µM] | Ki [4] [µM] | Activity [5] [%] | viability at 10 µM [6] [%] | inhibition [7] [%] | inhibition [8] [%] | inhibition [9] [%] | Activity [10] [%] | Ki [11] [µM] | Activity [12] [%] | IC50 [13] [µM] | Activity [14] | Activity [15] [%] | Activity [16] [%] | Activity [17] | inhibition [18] [%]
1 | Nc1nc(-c2ccccc2)nc2cn(-c3ccccc3)nc12 | 48 | 0.075 | 0.44 | 0.325 |  |  |  |  |  |  |  |  |  |  |  |  |  | 
2 | Nc1nc(Cc2ccccc2)nc2cn(-c3ccccc3)nc12 | 39 | 0.15 | 0.42 | 0.11 |  |  |  |  |  |  |  |  |  |  |  |  |  | 
3 | Cc1nc(N)c2nn(-c3ccccc3)cc2n1 | 40 | 0.07 | 0.32 | 0.246 |  |  |  |  |  |  |  |  |  |  |  |  |  | 
4 | COc1ccc(-n2cc3nc(-c4ccccc4)nc(NC(=O)Cc4ccccc4)c3n2)cc1 |  |  |  |  | 90.2 | 82.2 | 2 | 29 | 3 | 78.8 | 0.024 | 86.6 | 0.08 | Active | 95.1 | 54.8 | Active | 18
